Reference: PMC3115469 (Molecular microbiology, 2011)
Several values for one entry are separate records, joined by “and”; a condition that tells them apart may be missing. Equal entries are not always repeated. Square brackets hold non-standard residues; d marks the D form. Peptide text beside a SMILES is read from it. Orn(N5-OH,N5-Ac) = CC(=O)N(O)CCC[C@H](N)C(=O)O

What was measured:
[1] = molecular target: listerial CM Fc transporter FhuDBGC; details: ref Jin et al., 2005, cited from earlier work
[2] = system: E. coli FhuA; details: ref Newton et al., 2010; cited from earlier work
[3] = system: L. monocytogenes EGD-e; assay: Iron nutrition tests on BHI agar with bipyridyl, EGD-e; format: cell-based, Listeria monocytogenes; details: 50 uM Fc, EGD-e and all mutant strains
[4] = system: L. monocytogenes EGD-e; assay: [59Fe]-Hn binding to whole cells, EGD-e; design: species or system Listeria monocytogenes; details: strain EGD-e; for Kd: read-out: Binding Kd, MOPS-L, on ice
[5] = system: L. monocytogenes EGD-e; assay: Growth assay in BHI with 2,2'-bipyridyl; format: cell-based, Listeria monocytogenes
[6] = system: L. monocytogenes EGD-e; assay: [59Fe]-Hn uptake by cells, EGD-e; format: cell-based, Listeria monocytogenes; details: for Km: read-out: Transport Km; for Km / Transport Vmax: 37°C
[7] = molecular target: HupD-6H (Lmo2431) (Listeria monocytogenes, UniProt Q8Y4K7); assay: Intrinsic Trp fluorescence quenching, ligand binding to purified 6H-HupD
[8] = system: L. monocytogenes EGD-e; details: aqueous buffers; ref Jin et al., 2005; cited from earlier work
[9] = system: L. monocytogenes EGD-e Δhup (ΔhupDGC); assay: [59Fe]-Hn uptake by cells, Δhup; format: cell-based, Listeria monocytogenes
[10] = molecular target: FhuD-6H (Lmo1959) (Listeria monocytogenes, UniProt Q8Y5U6); assay: Intrinsic Trp fluorescence quenching, ligand binding to purified 6H-FhuD
[11] = system: L. monocytogenes EGD-e ΔsrtAB; assay: [59Fe]-Hn binding to whole cells, ΔsrtAB; design: species or system Listeria monocytogenes; details: strain ΔsrtAB
Method in brief: (§1)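 Bacteria were grown overnight in BHI at 37°C, then passaged twice (1%) in iron-deficient MOPS-L to OD600 0.6–0.8. Cells were exposed on ice for 1 min to [59Fe]-Hn (DMSO stock diluted in ice-cold MOPS-L). They were filtered (0.45 µm), washed with 50 mM Tris-HCl pH 9.0 plus 0.05% Tween-20, and gamma-counted. Filter-only counts were subtracted. Triplicates were fitted to a one-site-plus-background model for KD and capacity (pmol/10^9 cells).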

[12] = system: L. monocytogenes EGD-e ΔsrtA; assay: [59Fe]-Hn uptake by cells, ΔsrtA; format: cell-based, Listeria monocytogenes; details: strain ΔsrtA
Method in brief: (§2)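 Cultures from overnight BHI (37°C) were passaged 1% into MOPS-L to stationary phase, then again to OD600 0.8–1. Cells were added to 37°C MOPS containing varying [59Fe]-Hn, filtered at 5 s and 1 min, washed with ice-cold 50 mM Tris, 0.05% Tween-20, pH 9, and gamma-counted. The 5 s counts were subtracted from 1 min counts to give rate. Triplicates were fitted to enzyme kinetics for KM and Vmax.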

[13] = system: L. monocytogenes EGD-e ΔsrtA; assay: [59Fe]-Hn binding to whole cells, ΔsrtA; design: species or system Listeria monocytogenes; details: strain ΔsrtA
Method in brief: as §1

[14] = system: L. monocytogenes EGD-e ΔsrtB; assay: [59Fe]-Hn uptake by cells, ΔsrtB; format: cell-based, Listeria monocytogenes; details: strain ΔsrtB
Method in brief: as §2

[15] = molecular target: T1, Lmo2185 (Hbp2) (Listeria monocytogenes serovar 1/2a, UniProt Q7AP54); assay: Equilibrium [59Fe]-Hn filter binding to purified Lmo2185
T1 sequence (Q7AP54 29-569): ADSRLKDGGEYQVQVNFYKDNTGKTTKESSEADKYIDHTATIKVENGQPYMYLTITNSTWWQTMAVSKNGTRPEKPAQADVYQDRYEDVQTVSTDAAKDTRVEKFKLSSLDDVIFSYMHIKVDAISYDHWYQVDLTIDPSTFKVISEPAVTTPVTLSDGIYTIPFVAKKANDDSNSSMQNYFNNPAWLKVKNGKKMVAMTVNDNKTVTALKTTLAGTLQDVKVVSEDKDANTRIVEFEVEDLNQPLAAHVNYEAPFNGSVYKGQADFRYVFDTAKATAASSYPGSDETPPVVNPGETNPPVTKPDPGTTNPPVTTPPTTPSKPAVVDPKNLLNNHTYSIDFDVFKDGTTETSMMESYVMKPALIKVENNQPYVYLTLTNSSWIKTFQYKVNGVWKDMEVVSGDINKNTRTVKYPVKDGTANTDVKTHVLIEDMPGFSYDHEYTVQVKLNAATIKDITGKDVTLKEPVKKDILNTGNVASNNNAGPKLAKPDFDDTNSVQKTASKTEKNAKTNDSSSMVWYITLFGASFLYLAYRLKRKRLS
Method in brief: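 His-tagged Hbp2 expressed in E. coli BL21 (1 mM IPTG), purified on Co-NTA and Sephacryl S-100, stripped of Hn by boiling in 0.5% SDS and acetone precipitation, then renatured in TBS pH 8.0. Protein at 30.6 pmol/mL, refolded 1 h at RT, mixed with [59Fe]-Hn (DMSO) for 30 min on ice. Filtered on cellulose acetate and gamma-counted. Triplicates, protein-free background subtracted, KD from bound-vs-total fit.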

[16] = system: L. monocytogenes EGD-e Δlmo2185 (Δhbp2); assay: [59Fe]-Hn binding to whole cells, Δlmo2185; design: species or system Listeria monocytogenes
[17] = system: L. monocytogenes EGD-e Δhup (ΔhupDGC); assay: [59Fe]-Hn binding to whole cells, Δhup; design: species or system Listeria monocytogenes
[18] = system: L. monocytogenes EGD-e ΔsrtB; assay: [59Fe]-Hn binding to whole cells, ΔsrtB; design: species or system Listeria monocytogenes
[19] = system: L. monocytogenes EGD-e ΔsrtAB; assay: [59Fe]-Hn uptake by cells, ΔsrtAB; format: cell-based, Listeria monocytogenes; details: strain ΔsrtAB
Method in brief: as §2

CC(=O)N(O)CCC[C@@H]1NC(=O)CNC(=O)CNC(=O)CNC(=O)[C@H](CCCN(O)C(C)=O)NC(=O)[C@H](CCCN(O)C(C)=O)NC1=O.[Fe+3] [Fc, ferrichrome] (cyclo(GGG[Orn(N5-OH,N5-Ac)][Orn(N5-OH,N5-Ac)][Orn(N5-OH,N5-Ac)]))
Kd ([1]; read-out: KD, listerial Fc acquisition, KD ≈ KM): ~1 nM | Km ([1]; read-out: KM, listerial Fc transport, KD ≈ KM): ~1 nM | Vmax of Fc transport, FhuDBGC [1]: 22 pMol/10^9 cells/min | Vmax of Fc transport, E. coli FhuA [2]: 45 pMol/10^9 cells/min | utilization as iron source in nutrition test [3]: normally utilized

C=CC1=C(C)c2cc3[nH]c(cc4nc(cc5[nH]c(cc1n2)c(C)c5C=C)C(C)=C4CCC(=O)O)c(CCC(=O)O)c3C.[Fe+3] [Hn, haemin]
Kd [4]: ~1 nM | effect on growth in BHI containing 1 mM BP ([5]; 0.2 mM Hn added (printed), EGD-e): returned to its original growth rate | Km ([6]; strain EGD-e): 1 nM and ~1 nM | Transport Vmax ([6]; strain EGD-e): 23 pMol/10^9cells/min | fold higher affinity of 6H-HupD than the most avid LmoFhuD binding interaction ([7]; relative to FhuD-FxB): 5 fold | concentration that stimulated growth in previous study [8]: 200 µM | Transport Vmax ([9]; strain Δhup): 7 pMol/10^9cells/min | fold lower uptake rate than wild type ([9]; ΔhupDBGC strain vs EGD-e): 3 fold

c1ccc(-c2ccccn2)nc1 [BP, 2, 2’-bipyridyl]
effect on growth in BHI ([5]; 1 mM BP, wild type and mutant derivatives): inhibited growth

C=CC1=C(C)c2cc3[nH]c(cc4nc(cc5[nH]c(cc1n2)c(C)c5CCC(=O)O)C(CCC(=O)O)=C4C)c(C)c3C=C [PPIX, protoporphyrin IX]
Kd ([10]; Binding Kd FhuD-6H, intrinsic fluorescence quenching, 3–5 trials, Kd ± SD): 276 ± 32 nM | Kd ([10]; KD for 6H-FhuD, fluorescence spectroscopy): 300 nM | Kd [7]: 1150 nM | fold lower affinity for LmoHupD than Hn ([7]; relative to Hn): 40 fold

C=CC1=C(C)c2cc3[n-]c(cc4nc(cc5[n-]c(cc1n2)c(C)c5CCC(=O)O)C(CCC(=O)O)=C4C)c(C)c3C=C.[59Fe+3] [[^59Fe]-Hn]
Kd ([11]; read-out: Binding Kd): 5.1 ± 3 nM | Binding Cap. [11]: 9 pMol/10^9cells and 9 ± 1.5 pMol/10^9cells | Kd [4]: 2 nM and 2.4 nM | Binding Cap. [4]: 130 pMol/10^9cells and 129.5 ± 5.6 pMol/10^9cells | Km ([12]; read-out: Transport Km): 1.4 ± 0.2 nM | Transport Vmax [12]: 23.1 ± 0.6 pMol/10^9cells/min | Km ([6]; strain EGD-e): 1.2 ± 0.2 nM | Hup-dependent transport rate Vmax ([6]; residual accumulation in Δhup subtracted from wild-type, estimate): 14 pMol/10^9 cells/min | Vmax of uptake (text, unit without /min) ([6]; strain EGD-e): 23 pMol/10^9 cells | Transport Vmax ([6]; strain EGD-e): 22.2 ± 0.9 pMol/10^9cells/min | Km ([9]; read-out: Transport Km, strain Δhup): 1.1 ± 0.2 nM | Transport Vmax ([9]; strain Δhup): 7.5 pMol/10^9cells/min and 7.5 ± 0.3 pMol/10^9cells/min | Vmax as percent of the wild type rate ([9]; ΔhupDGC vs EGD-e): 27% | Kd ([13]; read-out: Binding Kd): 2.3 ± 0.16 nM | Binding Cap. [13]: 130 pMol/10^9cells and 129 ± 1.9 pMol/10^9cells | Km ([14]; read-out: Transport Km): 7.1 ± 7.5 nM | Transport Vmax [14]: 3.5 ± 1.6 pMol/10^9cells/min | Kd [15]: 12 nM | Kd ([16]; read-out: Binding Kd, strain Δlmo2185 (Δhbp2)): 11.4 ± 2.6 nM | Binding Cap. ([16]; strain Δlmo2185 (Δhbp2)): 30.1 ± 2.9 pMol/10^9cells | decrease of binding capacity ([16]; Δhbp2 vs EGD-e, nanomolar range): 80% | Kd ([17]; read-out: Binding Kd, strain Δhup): 2.5 ± 0.45 nM | Binding Cap. ([17]; strain Δhup): 105 pMol/10^9cells and 105 ± 4.2 pMol/10^9cells | decrease of binding capacity ([17]; Δhup vs EGD-e): ~ 20% and 20% | Kd ([18]; read-out: Binding Kd, strain ΔsrtB): 9.9 ± 1.3 nM | Binding Cap. ([18]; strain ΔsrtB): 19 pMol/10^9cells and 18.7 ± 0.9 pMol/10^9cells | decrease of binding capacity ([18]; ΔsrtB vs EGD-e, nanomolar range): 80% | Km ([19]; read-out: Transport Km): 15.1 ± 6.4 nM | Transport Vmax [19]: 5.6 ±1.3 pMol/10^9cells/min
